According to ChEMBL document CHEMBL1154334, “Effect of the structure of adenosine mimic of bisubstrate-analog inhibitors on their activity towards basophilic protein kinases” (Bioorg Med Chem Lett, 2009):

What was measured:
[1] = target: RAC-gamma serine/threonine-protein kinase (Homo sapiens, UniProt Q9Y243); experiment: Inhibition of PKBgamma in presence of 100 uM ATP
Summary of the method: (§1)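 Kinetic phosphorylation assays with PKA catalytic subunit (PKAc) or PKB catalytic subunit (PKBc) at fixed ATP. ATP Km values taken as 20 for PKAc and 100 for PKBc.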

[2] = target: T1, cAMP-dependent protein kinase catalytic subunit alpha (Homo sapiens, UniProt P17612); experiment: Inhibition of PKACalpha in presence of […]
[3] = target: Rho-associated protein kinase 2 (Homo sapiens, UniProt O75116); experiment: Displacement of ARC583 from ROCK2
[4] = target: T1, cAMP-dependent protein kinase catalytic subunit alpha; experiment: Inhibition of PKACalpha in presence of 100 uM ATP; summary of the method: as §1

Sequence of RAC-gamma serine/threonine-protein kinase (Q9Y243 whole entry): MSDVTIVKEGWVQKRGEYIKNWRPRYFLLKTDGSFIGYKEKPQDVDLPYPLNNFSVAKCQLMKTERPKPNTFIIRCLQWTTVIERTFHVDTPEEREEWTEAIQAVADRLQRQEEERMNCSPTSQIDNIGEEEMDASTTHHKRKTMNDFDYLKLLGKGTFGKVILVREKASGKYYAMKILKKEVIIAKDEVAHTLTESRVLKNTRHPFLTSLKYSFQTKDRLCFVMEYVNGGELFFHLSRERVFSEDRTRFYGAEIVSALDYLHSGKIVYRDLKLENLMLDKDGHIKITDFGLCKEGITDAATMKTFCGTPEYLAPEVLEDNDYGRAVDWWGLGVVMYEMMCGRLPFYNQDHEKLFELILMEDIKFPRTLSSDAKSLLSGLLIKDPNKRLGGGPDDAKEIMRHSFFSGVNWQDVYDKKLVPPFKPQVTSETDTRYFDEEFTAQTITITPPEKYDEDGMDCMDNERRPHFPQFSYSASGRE
Sequence of Rho-associated protein kinase 2 (O75116 whole entry): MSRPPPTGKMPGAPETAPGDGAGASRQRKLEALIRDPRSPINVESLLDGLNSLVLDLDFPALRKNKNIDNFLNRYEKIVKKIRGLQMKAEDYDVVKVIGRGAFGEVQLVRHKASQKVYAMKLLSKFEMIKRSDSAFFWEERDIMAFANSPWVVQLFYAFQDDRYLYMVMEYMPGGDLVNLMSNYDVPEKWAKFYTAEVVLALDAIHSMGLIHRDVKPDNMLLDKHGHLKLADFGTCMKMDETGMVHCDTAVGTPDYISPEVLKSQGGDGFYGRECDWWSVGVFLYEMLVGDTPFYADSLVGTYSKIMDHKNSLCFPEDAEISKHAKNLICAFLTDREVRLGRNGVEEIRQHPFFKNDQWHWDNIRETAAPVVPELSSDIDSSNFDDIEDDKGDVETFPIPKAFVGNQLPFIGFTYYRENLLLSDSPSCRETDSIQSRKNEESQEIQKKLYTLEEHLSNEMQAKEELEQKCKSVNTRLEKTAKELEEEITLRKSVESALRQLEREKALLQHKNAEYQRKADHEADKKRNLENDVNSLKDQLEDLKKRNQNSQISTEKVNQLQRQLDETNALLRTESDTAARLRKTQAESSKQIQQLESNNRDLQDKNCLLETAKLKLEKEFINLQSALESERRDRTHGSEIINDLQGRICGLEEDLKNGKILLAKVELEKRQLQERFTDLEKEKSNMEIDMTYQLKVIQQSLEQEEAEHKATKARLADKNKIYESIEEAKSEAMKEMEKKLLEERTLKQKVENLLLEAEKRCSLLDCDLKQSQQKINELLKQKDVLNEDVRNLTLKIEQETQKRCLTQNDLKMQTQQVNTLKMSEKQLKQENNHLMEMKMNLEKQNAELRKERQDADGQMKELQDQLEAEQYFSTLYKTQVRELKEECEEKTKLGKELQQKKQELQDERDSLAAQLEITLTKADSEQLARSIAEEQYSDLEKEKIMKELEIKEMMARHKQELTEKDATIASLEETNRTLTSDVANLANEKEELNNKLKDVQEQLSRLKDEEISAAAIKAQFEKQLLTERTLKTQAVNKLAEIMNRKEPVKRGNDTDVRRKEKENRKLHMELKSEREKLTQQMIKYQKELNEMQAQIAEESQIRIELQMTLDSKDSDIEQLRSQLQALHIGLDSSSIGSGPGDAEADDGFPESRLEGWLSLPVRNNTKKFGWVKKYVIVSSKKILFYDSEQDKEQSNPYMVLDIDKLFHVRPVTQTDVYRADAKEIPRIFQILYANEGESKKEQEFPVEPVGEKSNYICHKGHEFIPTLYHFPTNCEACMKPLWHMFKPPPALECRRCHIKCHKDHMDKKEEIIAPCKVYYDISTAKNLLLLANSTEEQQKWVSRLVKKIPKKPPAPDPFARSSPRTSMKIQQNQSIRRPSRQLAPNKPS

Row | Compound | IC50 [1] | IC50 [2] | Kd [3] | IC50 ([4]; read-out: IC50) | IC50 [4]
1 | NCCCC[C@@H](NC(=O)CCCCCNC(=O)c1cccc(-c2ccnc(N)n2)c1)C(=O)NCCCCCC(=O)N[C@H](CCCN=C(N)N)C(=O)N[C@H](CCCN=C(N)N)C(N)=O | 4.6 µM |  | 0.036 µM | 0.061 µM | 
2 | N=C(N)NCCC[C@@H](NC(=O)[C@@H](CCCNC(=N)N)NC(=O)CCCCCNC(=O)[C@@H](CCCCN)NC(=O)CCCCCNC(=O)c1cn(-c2ncnc3[nH]cnc23)nn1)C(N)=O | 27 µM |  | 0.8 µM |  | 
3 | CC(=O)NCCCCCC(=O)N[C@H](CCCCN)C(=O)NCCCCCC(=O)N[C@H](CCCNC(=N)N)C(=O)N[C@H](CCCNC(=N)N)C(N)=O | > 2000 µM |  | 123 µM |  | Not Active

Molecules with a lower IC50 [1], results first:

Row | IC50 [1] | IC50 [2] | Kd [3] | IC50 ([4]; read-out: IC50) | IC50 [4] | Compound
4 | 0.9 µM |  | 0.0038 µM | 0.39 µM |  | NCCCC[C@@H](NC(=O)CCCCCNC(=O)c1cccc(-c2ccncc2)c1)C(=O)NCCCCCC(=O)N[C@H](CCCN=C(N)N)C(=O)N[C@H](CCCN=C(N)N)C(N)=O
5 | 0.27 µM | 0.082 µM | < 0.003 µM |  |  | N=C(N)NCCC[C@@H](NC(=O)[C@@H](CCCNC(=N)N)NC(=O)CCCCCNC(=O)[C@@H](CCCCN)NC(=O)CCCCCNC(=O)c1ccc(-c2ccnc(N)n2)s1)C(N)=O
6 | 0.042 µM | 0.0049 µM |  |  |  | NCCCC[C@H](NC(=O)[C@@H](CCCN=C(N)N)NC(=O)[C@@H](CCCN=C(N)N)NC(=O)[C@@H](CCCN=C(N)N)NC(=O)[C@@H](CCCN=C(N)N)NC(=O)[C@@H](CCCN=C(N)N)NC(=O)[C@@H](CCCN=C(N)N)NC(=O)CCCCCNC(=O)[C@@H](CCCCN)NC(=O)CCCCCNC(=O)c1ccc(-c2ccnc(N)n2)s1)C(N)=O
